Source: ChEMBL document CHEMBL3865807, “Syntheses and photodynamic activity of some glucose-conjugated BODIPY dyes” (Eur J Med Chem, 2016)
Calls of active or inactive are those of the source. The calls are words filed in the database; no cut-off is given here.

What was measured:
[1] = Drug uptake in human A549 cells assessed as mean fluorescence intensity at 2.5 uM after 4 hrs by flow cytometry (reference value: 2.4 +/- 1.1); format: ADME, cell-based; details: a549, 4 h
[2] = Photocytotoxicity against human A549 cells assessed as decrease in cell viability preincubated for 1 hr followed by 0.77 mW/cm2 white light irradiation for 80 mins measured after 24 hrs by MTT assay; format: functional, cell-based; details: A549, light or radiation study
In short: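 IC50 from MTT: A549 cells (1×10^4/well) given graded compound concentrations 1 h in serum-free DMEM (vehicle ≤0.1% DMSO), washed, photo-exposed 80 min at 0.77 mW/cm², regular medium 24 h; MTT 0.5 mg/mL 6 h, A550; viability relative to vehicle control; four replicates, three experiments, mean ± SEM.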

[3] = Drug uptake in human A549 cells assessed as mean fluorescence intensity at 2.5 uM after 8 hrs by flow cytometry (reference value: 2.4 +/- 1.1); format: ADME, cell-based; details: a549, 8 h
[4] = Drug uptake in human A549 cells assessed as mean fluorescence intensity at 2.5 uM after 16 hrs by flow cytometry (reference value: 2.4 +/- 1.1); format: ADME, cell-based; details: a549, 16 h
[5] = Drug uptake in human A549 cells assessed as mean fluorescence intensity at 2.5 uM after 2 hrs by flow cytometry (reference value: 2.4 +/- 1.1); format: ADME, cell-based; details: a549, 2 h
[6] = Drug uptake in cytoplasm of human A549 cells at 1 uM after 0.25 to 3 hrs by Hoechst 33342 staining based fluorescence microscopy; format: ADME, cell-based; details: a549, 1 µM
In short: (§1)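 A549 cells on coverslips loaded with dyes (1 µM) for 0.25, 0.5, 1, 2 or 3 h at 37 °C, washed, counterstained with Hoechst 33342 (10 µM), mounted in 70% glycerol; red dye and blue nuclear fluorescence imaged by fluorescence microscopy (40×) and overlaid.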

A549 [7] = experiment: Photocytotoxicity against human A549 cells assessed as decrease in cell viability at 500 to 5000 nM preincubated for 1 hr followed by 0.77 mW/cm2 white light irradiation measured after 24 hrs by MTT assay; format: functional, cell-based; details: TDE = time-dependent effect
In short: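 A549 cells (1×10^4/well), plated overnight, given compound for 1 h in serum-free medium, washed twice with PBS, irradiated 0.5, 1, 2 or 4 h at 0.77 mW/cm² (37 °C, 5% CO₂), then 24 h in regular medium; MTT 0.5 mg/mL for 6 h, formazan dissolved in 0.01 N HCl/10% SDS, A550.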

[8] = Cytotoxicity against human A549 cells assessed as decrease in cell viability up to 200 uM after 48 hrs under dark condition by MTT assay; format: toxicity, cell-based; details: a549, 48 h
In short: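 Dark toxicity: A549 cells treated as in the MTT protocol (1 h compound exposure, serum-free medium, washed) with no light, then assessed at 48 h by MTT (0.5 mg/mL, 6 h, formazan in HCl/SDS, A550).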

[9] = Drug uptake in human A549 cells assessed as mean fluorescence intensity at 2.5 uM after 24 hrs by flow cytometry (reference value: 2.4 +/- 1.1); format: ADME, cell-based; details: a549, 24 h
[10] = Drug uptake in human A549 cells at 1 uM after 0.25 to 3 hrs by Hoechst 33342 staining based fluorescence microscopy; format: ADME, cell-based; details: a549, 1 µM; in short: as §1
Bos taurus [11] = species: Bos taurus; experiment: Binding affinity to calf thymus duplex DNA assessed as decrease in intensities of maximum absorption at 20 uM by spectrophotometric titration analysis
Bos taurus [12] = species: Bos taurus; experiment: Binding affinity to calf thymus duplex DNA assessed as decrease in intensities of maximum absorption at 20 uM by spectrophotometric titration analysis
Bos taurus [13] = species: Bos taurus; experiment: Binding affinity to calf thymus duplex DNA by UV-visible spectra analysis
A549 [14] = experiment: Photocytotoxicity against human A549 cells assessed as necrosis at 2.5 uM preincubated for 1 hr followed by 0.77 mW/cm2 white light irradiation for 80 mins measured after 2 hrs by trypan blue staining based phase contrast microscopy; format: functional, cell-based
In short: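 Cells (1×10^5/well) on coverslips treated 1 h with dye (2.5 µM) or 0.1% DMSO, irradiated 80 min, serum added, 2 h later washed, stained with 0.1% trypan blue in PBS for 5 min, then viewed by phase-contrast microscopy at 40×.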

SMILES	Flu intensity [1]	IC50 [2]	Flu intensity [3]	Flu intensity [4]	Flu intensity [5]	Drug uptake [6]	Activity (A549 [7])	Activity [8]	Flu intensity [9]	Drug uptake [10]	Activity (Bos taurus [11])	Activity (Bos taurus [12])	Kb (Bos taurus [13])	Activity (A549 [14])
CCC1=C(C)C2=C(C)c3c(C)c(CC)c(C)n3[B-](F)(F)[N+]2=C1/C=C/c1ccc(O)cc1	53.7	6.5 µM	43.9	40.9	88	Active	Tde	Non-Toxic	38.4					
CCC1=C(C)C2=C(c3ccccc3)c3c(C)c(CC)c(C)n3[B-](F)(F)[N+]2=C1/C=C/c1ccc(O[C@H]2O[C@H](CO)[C@@H](O)[C@H](O)[C@H]2O)cc1		2.5 µM				Active	Tde	Non-Toxic						
CCC1=C(C)C2=C(c3ccccc3)c3c(C)c(CC)c(C)n3[B-](F)(F)[N+]2=C1/C=C/c1ccc(O)cc1		6.4 µM				Active	Tde	Non-Toxic						
CCC1=C(C)C2=C(C)c3c(C)c(CC)c(C)n3[B-](F)(F)[N+]2=C1C		6.8 µM								Active				
CCC1=C(C)C2=C(c3ccc(O[C@H]4O[C@H](CO)[C@@H](O)[C@H](O)[C@H]4O)cc3)c3c(C)c(CC)c(C)n3[B-](F)(F)[N+]2=C1C		> 10 µM				Active	Tde	Non-Toxic			Active	Active	3.4 ×10⁴ /M	
CCC1=C(C)C2=C(c3ccc(O)cc3)c3c(C)c(CC)c(C)n3[B-](F)(F)[N+]2=C1C		2.1 µM				Active	Tde	Non-Toxic						Active
